{"source": "ChEMBL document CHEMBL4229344", "about": "(Eur J Med Chem, 2018)", "key": {"[1]": {"molecular_target": "Receptor-interacting serine/threonine-protein kinase 1 (Homo sapiens) (UniProt Q13546)", "experiment": "Binding affinity to wild-type human partial length RIPK1 (M1 to K305 residues) expressed in bacterial expression system assessed as residual binding level at 1 uM by Kinomescan method relative to control", "outline": "(§1)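 KINOMEscan competition binding against a panel of 468 purified kinases/mutants, compound tested at 1 μM; readout is relative binding activity versus control.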"}, "[2]": {"molecular_target": "RAC-gamma serine/threonine-protein kinase (Homo sapiens) (UniProt Q9Y243)", "experiment": "Binding affinity to wild-type human partial length AKT3 expressed in bacterial expression system assessed as residual binding level at 1 uM by Kinomescan method relative to control", "outline": "(§2)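 Kinome-wide competition binding screen against a panel of 468 purified kinases/mutants, with the test compound at a single concentration of 1 μM. Read-out is the relative binding activity of each kinase in the presence of compound.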"}, "[3]": {"molecular_target": "Cyclin-dependent kinase 8 (Homo sapiens) (UniProt P49336)", "experiment": "Binding affinity to wild-type human partial length CDK8 (M1 to T360 residues) expressed in bacterial expression system assessed as residual binding level at 1 uM by Kinomescan method relative to control"}, "[4]": {"molecular_target": "Tyrosine-protein kinase receptor UFO (Homo sapiens) (UniProt P30530)", "sequence (P30530 whole entry, the tested form may be a part)": "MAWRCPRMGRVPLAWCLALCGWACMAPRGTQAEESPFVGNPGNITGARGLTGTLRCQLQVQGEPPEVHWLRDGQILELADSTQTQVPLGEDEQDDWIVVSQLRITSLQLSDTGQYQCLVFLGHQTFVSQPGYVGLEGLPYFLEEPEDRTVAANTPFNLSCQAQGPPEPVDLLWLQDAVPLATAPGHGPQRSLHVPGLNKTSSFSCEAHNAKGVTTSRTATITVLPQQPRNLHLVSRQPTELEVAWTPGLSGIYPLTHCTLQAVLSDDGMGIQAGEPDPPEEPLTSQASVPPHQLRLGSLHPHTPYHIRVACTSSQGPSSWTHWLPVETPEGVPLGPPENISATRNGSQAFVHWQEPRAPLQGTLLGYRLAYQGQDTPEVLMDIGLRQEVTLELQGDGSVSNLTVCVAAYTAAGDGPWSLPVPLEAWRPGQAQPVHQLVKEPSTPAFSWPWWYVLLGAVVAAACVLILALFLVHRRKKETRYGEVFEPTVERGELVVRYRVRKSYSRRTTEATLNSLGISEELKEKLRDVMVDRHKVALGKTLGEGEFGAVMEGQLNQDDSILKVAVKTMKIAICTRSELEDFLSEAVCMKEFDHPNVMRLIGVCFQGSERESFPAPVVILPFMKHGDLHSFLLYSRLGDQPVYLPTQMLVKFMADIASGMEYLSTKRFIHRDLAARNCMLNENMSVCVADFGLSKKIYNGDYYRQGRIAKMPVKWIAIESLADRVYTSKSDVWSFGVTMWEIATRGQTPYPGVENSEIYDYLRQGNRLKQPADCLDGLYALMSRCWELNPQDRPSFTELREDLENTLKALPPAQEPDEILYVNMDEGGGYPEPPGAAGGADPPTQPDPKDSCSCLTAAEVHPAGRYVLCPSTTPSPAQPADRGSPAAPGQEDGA", "experiment": "Binding affinity to wild-type human partial length AXL (R497 to Y821 residues) expressed in bacterial expression system assessed as residual binding level at 1 uM by Kinomescan method relative to control", "outline": "(§3)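 Single-concentration KINOMEscan (DiscoverX) binding screen at 1 μM against a panel of 468 purified kinases and mutants. The read-out is binding relative to control.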"}, "[5]": {"molecular_target": "Dual specificity mitogen-activated protein kinase kinase 1 (Homo sapiens) (UniProt Q02750)", "experiment": "Binding affinity to wild-type human full length MEK1 (M1 to V393 residues) expressed in mammalian expression system assessed as residual binding level at 1 uM by Kinomescan method relative to control", "outline": "as §3"}, "[6]": {"molecular_target": "Dual specificity mitogen-activated protein kinase kinase 3 (Homo sapiens) (UniProt P46734)", "experiment": "Binding affinity to wild-type human full length MEK3 (M1 to S318 residues) expressed in mammalian expression system assessed as residual binding level at 1 uM by Kinomescan method relative to control", "outline": "as §3"}, "[7]": {"molecular_target": "Mast/stem cell growth factor receptor Kit (Homo sapiens, UniProt P10721)", "experiment": "Inhibition of TEL-fused c-KIT (unknown origin) expressed in mouse BA/F3 cells assessed as growth inhibition after 72 hrs by CellTiter-Glo or CCK-8 assay", "format": "cell-based", "outline": "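Parental BaF3 or IL-3-independent TEL-kinase BaF3 lines, made by retroviral infection and puromycin selection, grown in RPMI 1640 with 10% FBS. Cells seeded at 1–3 × 10^4 cells/mL with serial compound concentrations for 72 h. Viability read by CellTiter-Glo luminescence or CCK-8 absorbance at 450/655 nm and normalised to DMSO. GI50 obtained by triplicate testing with linear regression. Selectivity is the ratio of the two GI50 values.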"}, "[8]": {"tested_on": "Phosphatidylinositol 4,5-bisphosphate 3-kinase catalytic subunit alpha isoform (Homo sapiens), P42336 [M1043I]", "sequence (P42336 whole entry M1043I, the tested form may be a part, canonical isoform)": "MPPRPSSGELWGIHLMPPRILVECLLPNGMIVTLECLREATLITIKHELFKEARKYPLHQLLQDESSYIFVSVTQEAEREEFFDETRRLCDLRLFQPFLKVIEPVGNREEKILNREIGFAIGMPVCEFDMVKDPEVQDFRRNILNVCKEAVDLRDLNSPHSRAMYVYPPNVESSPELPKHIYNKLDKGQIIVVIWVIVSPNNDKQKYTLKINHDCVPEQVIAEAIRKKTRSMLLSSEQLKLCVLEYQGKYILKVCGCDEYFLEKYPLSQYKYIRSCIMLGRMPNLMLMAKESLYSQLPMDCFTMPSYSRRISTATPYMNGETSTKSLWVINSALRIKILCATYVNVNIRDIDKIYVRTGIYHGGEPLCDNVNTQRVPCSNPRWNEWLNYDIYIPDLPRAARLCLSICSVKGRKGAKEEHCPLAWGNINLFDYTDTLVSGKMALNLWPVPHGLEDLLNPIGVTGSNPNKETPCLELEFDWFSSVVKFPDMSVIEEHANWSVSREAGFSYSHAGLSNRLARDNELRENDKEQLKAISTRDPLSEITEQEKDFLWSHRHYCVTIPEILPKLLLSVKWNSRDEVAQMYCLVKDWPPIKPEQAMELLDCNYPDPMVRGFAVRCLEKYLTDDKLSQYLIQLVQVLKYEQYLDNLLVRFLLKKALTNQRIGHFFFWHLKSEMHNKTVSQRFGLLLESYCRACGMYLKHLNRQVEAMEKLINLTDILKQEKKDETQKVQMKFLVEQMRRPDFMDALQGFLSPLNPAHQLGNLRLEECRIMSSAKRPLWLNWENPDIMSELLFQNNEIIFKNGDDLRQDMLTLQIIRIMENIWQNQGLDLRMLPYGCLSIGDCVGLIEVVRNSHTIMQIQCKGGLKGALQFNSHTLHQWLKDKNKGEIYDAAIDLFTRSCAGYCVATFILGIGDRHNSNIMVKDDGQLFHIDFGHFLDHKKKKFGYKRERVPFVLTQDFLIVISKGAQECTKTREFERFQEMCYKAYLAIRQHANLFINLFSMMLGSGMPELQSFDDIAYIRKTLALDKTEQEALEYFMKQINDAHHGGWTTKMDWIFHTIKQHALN", "experiment": "Binding affinity to human partial length PIK3CA M1043I mutant (R108 to N1068 residues) expressed in mammalian expression system assessed as residual binding level at 1 uM by Kinomescan method relative to control", "outline": "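Kinome-wide single-concentration binding screen (KINOMEscan) at 1 μM against a panel of 468 purified kinases and mutants. Read-out is relative binding of each kinase compared with control. Selectivity across the panel was summarised as an S(10) score.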"}, "[9]": {"molecular_target": "Protein kinase C epsilon type (Homo sapiens) (UniProt Q02156)", "sequence (Q02156 whole entry, the tested form may be a part)": "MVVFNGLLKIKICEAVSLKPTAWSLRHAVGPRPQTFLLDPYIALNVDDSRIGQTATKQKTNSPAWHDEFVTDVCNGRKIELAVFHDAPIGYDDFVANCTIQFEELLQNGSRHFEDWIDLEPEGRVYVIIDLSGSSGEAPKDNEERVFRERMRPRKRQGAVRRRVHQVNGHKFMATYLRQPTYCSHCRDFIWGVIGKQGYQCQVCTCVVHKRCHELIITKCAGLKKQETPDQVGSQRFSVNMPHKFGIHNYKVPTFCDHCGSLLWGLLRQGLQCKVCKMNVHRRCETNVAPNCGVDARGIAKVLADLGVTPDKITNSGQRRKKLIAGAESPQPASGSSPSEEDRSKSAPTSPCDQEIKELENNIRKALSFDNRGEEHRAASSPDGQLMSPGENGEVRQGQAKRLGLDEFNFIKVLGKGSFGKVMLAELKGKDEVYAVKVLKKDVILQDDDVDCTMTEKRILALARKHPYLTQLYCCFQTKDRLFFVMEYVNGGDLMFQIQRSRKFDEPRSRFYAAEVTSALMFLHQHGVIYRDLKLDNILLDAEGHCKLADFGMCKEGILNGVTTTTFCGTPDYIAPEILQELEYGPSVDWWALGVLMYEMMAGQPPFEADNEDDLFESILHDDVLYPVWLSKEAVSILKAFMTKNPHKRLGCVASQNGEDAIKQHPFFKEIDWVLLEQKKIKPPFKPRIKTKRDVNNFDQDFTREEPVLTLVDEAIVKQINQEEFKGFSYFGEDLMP", "experiment": "Binding affinity to wild-type human partial length PRKCE (A378 to P737 residues) expressed in mammalian expression system assessed as residual binding level at 1 uM by Kinomescan method relative to control", "outline": "as §1"}, "[10]": {"molecular_target": "Tyrosine-protein kinase JAK1 (Homo sapiens) (UniProt P23458)", "experiment": "Binding affinity to wild-type human partial length JAK1 JH2 pseudokinase domain (R537 to D855 residues) expressed in mammalian expression system assessed as residual binding level at 1 uM by Kinomescan method relative to control"}, "[11]": {"molecular_target": "Serine/threonine-protein kinase SBK1 (Homo sapiens) (UniProt Q52WX2)", "experiment": "Binding affinity to wild-type human partial length SBK1 (P23 to P348 residues) expressed in mammalian expression system assessed as residual binding level at 1 uM by Kinomescan method relative to control"}, "[12]": {"molecular_target": "Dual specificity protein kinase CLK1 (Homo sapiens) (UniProt P49759)", "experiment": "Binding affinity to wild-type human full length CLK1 (M1 to I484 residues) expressed in bacterial expression system assessed as residual binding level at 1 uM by Kinomescan method relative to control", "outline": "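KINOMEscan competition binding against 468 purified kinases/mutants, test compound at 1 µM; residual binding relative to control.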"}, "[13]": {"molecular_target": "Serine/threonine-protein kinase Nek9 (Homo sapiens) (UniProt Q8TD19)", "experiment": "Binding affinity to wild-type human partial length NEK9 (P32 to R328 residues) expressed in bacterial expression system assessed as residual binding level at 1 uM by Kinomescan method relative to control", "outline": "as §1"}, "[14]": {"molecular_target": "Proto-oncogene tyrosine-protein kinase ROS (Homo sapiens) (UniProt P08922)", "experiment": "Binding affinity to wild-type human partial length ROS1 (A1921 to N2240 residues) expressed in bacterial expression system assessed as residual binding level at 1 uM by Kinomescan method relative to control"}, "[15]": {"molecular_target": "Dual specificity protein kinase CLK4 (Homo sapiens) (UniProt Q9HAZ1)", "experiment": "Binding affinity to wild-type human partial length CLK4 (R135 to K481 residues) expressed in bacterial expression system assessed as residual binding level at 1 uM by Kinomescan method relative to control", "outline": "as §2"}, "[16]": {"molecular_target": "Serine/threonine-protein kinase Nek5 (Homo sapiens) (UniProt Q6P3R8)", "sequence (Q6P3R8 whole entry, the tested form may be a part)": "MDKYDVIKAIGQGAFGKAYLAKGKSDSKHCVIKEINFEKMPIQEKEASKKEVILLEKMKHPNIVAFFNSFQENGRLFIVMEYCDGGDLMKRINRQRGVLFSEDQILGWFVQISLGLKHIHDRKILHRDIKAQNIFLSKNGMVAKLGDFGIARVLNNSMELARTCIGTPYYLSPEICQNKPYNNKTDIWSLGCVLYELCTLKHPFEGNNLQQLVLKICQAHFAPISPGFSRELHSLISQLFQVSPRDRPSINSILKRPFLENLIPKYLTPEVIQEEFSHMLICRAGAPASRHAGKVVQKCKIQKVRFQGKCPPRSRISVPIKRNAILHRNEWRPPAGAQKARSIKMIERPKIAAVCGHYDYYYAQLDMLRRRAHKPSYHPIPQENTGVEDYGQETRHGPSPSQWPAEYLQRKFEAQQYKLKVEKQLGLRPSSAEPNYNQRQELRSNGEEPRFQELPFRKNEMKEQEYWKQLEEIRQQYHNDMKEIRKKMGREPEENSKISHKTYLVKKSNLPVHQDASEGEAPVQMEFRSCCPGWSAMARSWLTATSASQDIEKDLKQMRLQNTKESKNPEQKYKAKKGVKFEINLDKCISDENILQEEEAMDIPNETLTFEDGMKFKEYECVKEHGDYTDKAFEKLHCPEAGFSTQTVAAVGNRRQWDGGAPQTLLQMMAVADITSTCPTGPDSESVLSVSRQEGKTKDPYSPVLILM", "experiment": "Binding affinity to wild-type human partial length NEK5 (M1 to M279 residues) expressed in bacterial expression system assessed as residual binding level at 1 uM by Kinomescan method relative to control"}, "[17]": {"molecular_target": "Ephrin type-A receptor 3 (Homo sapiens) (UniProt P29320)", "experiment": "Binding affinity to wild-type human partial length EPHA3 (D604 to K889 residues) expressed in bacterial expression system assessed as residual binding level at 1 uM by Kinomescan method relative to control", "outline": "as §2"}, "[18]": {"molecular_target": "Cyclin-dependent kinase 11B (Homo sapiens) (UniProt P21127)", "sequence (P21127 whole entry, the tested form may be a part)": "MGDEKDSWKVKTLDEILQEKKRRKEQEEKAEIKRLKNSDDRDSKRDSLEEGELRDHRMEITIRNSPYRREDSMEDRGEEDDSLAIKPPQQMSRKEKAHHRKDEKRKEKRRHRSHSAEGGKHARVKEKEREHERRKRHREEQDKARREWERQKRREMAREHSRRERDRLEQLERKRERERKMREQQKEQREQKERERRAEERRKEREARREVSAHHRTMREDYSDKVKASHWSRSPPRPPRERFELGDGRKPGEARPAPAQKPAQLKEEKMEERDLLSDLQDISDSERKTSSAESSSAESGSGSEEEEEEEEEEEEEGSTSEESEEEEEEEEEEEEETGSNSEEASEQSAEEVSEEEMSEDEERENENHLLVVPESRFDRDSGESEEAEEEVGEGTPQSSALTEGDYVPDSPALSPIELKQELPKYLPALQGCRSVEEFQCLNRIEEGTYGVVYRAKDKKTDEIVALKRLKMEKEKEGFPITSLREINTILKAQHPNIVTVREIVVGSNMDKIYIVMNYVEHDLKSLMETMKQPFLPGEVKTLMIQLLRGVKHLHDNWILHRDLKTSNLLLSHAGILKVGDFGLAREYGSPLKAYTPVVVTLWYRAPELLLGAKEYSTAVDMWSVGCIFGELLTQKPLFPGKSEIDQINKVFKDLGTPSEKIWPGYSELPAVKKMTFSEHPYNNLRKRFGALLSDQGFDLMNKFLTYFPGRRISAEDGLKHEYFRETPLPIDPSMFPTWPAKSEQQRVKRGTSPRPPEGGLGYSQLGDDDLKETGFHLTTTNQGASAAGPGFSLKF", "experiment": "Binding affinity to wild-type human partial length CDC2L1 (P353 to G692 residues) expressed in bacterial expression system assessed as residual binding level at 1 uM by Kinomescan method relative to control", "outline": "as §2"}, "[19]": {"molecular_target": "Ribosomal protein S6 kinase alpha-3 (Homo sapiens) (UniProt P51812)", "sequence (P51812 whole entry, the tested form may be a part)": "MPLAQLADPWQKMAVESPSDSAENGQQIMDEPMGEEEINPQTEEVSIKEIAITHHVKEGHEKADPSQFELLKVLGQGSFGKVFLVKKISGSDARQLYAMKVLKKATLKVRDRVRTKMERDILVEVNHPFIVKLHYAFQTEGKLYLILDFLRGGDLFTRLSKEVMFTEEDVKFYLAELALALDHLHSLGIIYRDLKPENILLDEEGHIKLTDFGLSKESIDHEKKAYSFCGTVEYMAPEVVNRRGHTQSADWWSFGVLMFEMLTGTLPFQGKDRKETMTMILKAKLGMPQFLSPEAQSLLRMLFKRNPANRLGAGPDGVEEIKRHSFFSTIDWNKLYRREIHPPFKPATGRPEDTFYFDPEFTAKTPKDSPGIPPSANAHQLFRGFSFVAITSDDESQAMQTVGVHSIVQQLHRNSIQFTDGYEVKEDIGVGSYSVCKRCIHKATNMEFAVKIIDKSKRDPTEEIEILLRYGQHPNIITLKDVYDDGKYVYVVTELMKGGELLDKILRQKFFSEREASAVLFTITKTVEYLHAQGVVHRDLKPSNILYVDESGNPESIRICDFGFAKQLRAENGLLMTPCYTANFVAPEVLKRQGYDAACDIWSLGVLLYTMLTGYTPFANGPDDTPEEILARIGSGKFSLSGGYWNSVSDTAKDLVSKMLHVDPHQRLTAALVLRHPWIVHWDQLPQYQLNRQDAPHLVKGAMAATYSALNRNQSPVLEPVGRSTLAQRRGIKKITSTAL", "experiment": "Binding affinity to wild-type human partial length N-terminal RSK2 kinase domain 1 (M1 to D394 residues) expressed in mammalian expression system assessed as residual binding level at 1 uM by Kinomescan method relative to control"}}}
{"compound": "Cc1ccc(NC(=O)c2ccc(CN(CCN(C)C)C(=O)c3cccnc3)cc2)cc1Nc1nccc(-c2cccnc2)n1", "values": [{"measurement": "Activity", "setting": "[1]", "result": 89, "unit": "%"}, {"measurement": "Activity", "setting": "[2]", "result": 92, "unit": "%"}, {"measurement": "Activity", "setting": "[3]", "result": 90, "unit": "%"}, {"measurement": "Activity", "setting": "[4]", "result": 95, "unit": "%"}, {"measurement": "Activity", "setting": "[5]", "result": 97, "unit": "%"}, {"measurement": "Activity", "setting": "[6]", "result": 98, "unit": "%"}, {"measurement": "GI50", "setting": "[7]", "result": "> 10", "unit": "µM"}, {"measurement": "Activity", "setting": "[8]", "result": 100, "unit": "%"}, {"measurement": "Activity", "setting": "[9]", "result": 80, "unit": "%"}, {"measurement": "Activity", "setting": "[10]", "result": 78, "unit": "%"}, {"measurement": "Activity", "setting": "[11]", "result": 100, "unit": "%"}, {"measurement": "Activity", "setting": "[12]", "result": 87, "unit": "%"}, {"measurement": "Activity", "setting": "[13]", "result": 92, "unit": "%"}, {"measurement": "Activity", "setting": "[14]", "result": 99, "unit": "%"}, {"measurement": "Activity", "setting": "[15]", "result": 66, "unit": "%"}, {"measurement": "Activity", "setting": "[16]", "result": 99, "unit": "%"}, {"measurement": "Activity", "setting": "[17]", "result": 89, "unit": "%"}, {"measurement": "Activity", "setting": "[18]", "result": 91, "unit": "%"}, {"measurement": "Activity", "setting": "[19]", "result": 100, "unit": "%"}]}
